Test system: U2OS
Assay: Multiplex assay against U2OS
Format: toxicity, cell-based
Conditions: human
Summary of the method: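 Tubulin, mitochondrial-mass and membrane-permeability phenotypes are per cents of healthy-nucleus cells. Cells were gated by CellPathfinder machine learning into Hoechst high-intensity objects or normal cells, normal cells into healthy, pyknosed or fragmented nuclei, and pyknosed cells into mitotic or apoptotic. Before that, live cells stained at seeding with Hoechst33342, BioTracker Green Microtubule Cytoskeleton Dye, MitoTracker Red and Annexin V Alexa Fluor 680 were imaged on a CQ1 microscope at 37°C and 5% CO2 after compound addition.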

[1] = 12 h, 1 µM, compound concentration 1 uM, replicate 1
[2] = 12 h, 1 µM, compound concentration 1 uM, replicate 2
[3] = 12 h, 10 µM, compound concentration 10 uM, replicate 1
[4] = 12 h, 10 µM, compound concentration 10 uM, replicate 2
[5] = 24 h, 1 µM, compound concentration 1 uM, replicate 1
[6] = 24 h, 1 µM, compound concentration 1 uM, replicate 2
[7] = 24 h, 10 µM, compound concentration 10 uM, replicate 1
[8] = 24 h, 10 µM, compound concentration 10 uM, replicate 2
[9] = 48 h, 1 µM, compound concentration 1 uM, replicate 1
[10] = 48 h, 1 µM, compound concentration 1 uM, replicate 2
[11] = 48 h, 10 µM, compound concentration 10 uM, replicate 1
[12] = 48 h, 10 µM, compound concentration 10 uM, replicate 2

Structure (SMILES): N#CCNC(=O)c1ccc(-c2ccnc(Nc3ccc(N4CCOCC4)cc3)n2)cc1 [MOMELOTINIB]
- Population Apoptotic (%) [1]: 70%
- Population Fragmented Nuclei (%) [1]: 12%
- Population Healthy Nuclei (%) [1]: 77%
- Population Hoechst High Intensity Objects (%) [1]: 5%
- Population Membrane Permeable-Phenotype (%) [1]: 9%
- Population Mitochondria Different-Phenotype (%) [1]: 6%
- Population Mitotic Cells (%) [1]: 29%
- Population Normal (%) [1]: 94%
- Population Pyknosed Nuclei (%) [1]: 10%
- Population Tubulin-Different-Phenotype (%) [1]: 18%
- Total Cell Count [1]: 3583
- Population Apoptotic (%) [2]: 60%
- Population Fragmented Nuclei (%) [2]: 1%
- Population Healthy Nuclei (%) [2]: 88%
- Population Hoechst High Intensity Objects (%) [2]: 8%
- Population Membrane Permeable-Phenotype (%) [2]: 2%
- Population Mitochondria Different-Phenotype (%) [2]: 13%
- Population Mitotic Cells (%) [2]: 40%
- Population Normal (%) [2]: 91%
- Population Pyknosed Nuclei (%) [2]: 9%
- Population Tubulin-Different-Phenotype (%) [2]: 11%
- Total Cell Count [2]: 3119
- Population Apoptotic (%) [3]: 44%
- Population Fragmented Nuclei (%) [3]: 18%
- Population Healthy Nuclei (%) [3]: 57%
- Population Hoechst High Intensity Objects (%) [3]: 6%
- Population Membrane Permeable-Phenotype (%) [3]: 10%
- Population Mitochondria Different-Phenotype (%) [3]: 20%
- Population Mitotic Cells (%) [3]: 55%
- Population Normal (%) [3]: 93%
- Population Pyknosed Nuclei (%) [3]: 23%
- Population Tubulin-Different-Phenotype (%) [3]: 20%
- Total Cell Count [3]: 180
- Population Apoptotic (%) [4]: 13%
- Population Fragmented Nuclei (%) [4]: 27%
- Population Healthy Nuclei (%) [4]: 47%
- Population Hoechst High Intensity Objects (%) [4]: 10%
- Population Membrane Permeable-Phenotype (%) [4]: 0%
- Population Mitochondria Different-Phenotype (%) [4]: 6%
- Population Mitotic Cells (%) [4]: 86%
- Population Normal (%) [4]: 89%
- Population Pyknosed Nuclei (%) [4]: 24%
- Population Tubulin-Different-Phenotype (%) [4]: 6%
- Total Cell Count [4]: 56
- Population Apoptotic (%) [5]: 42%
- Population Fragmented Nuclei (%) [5]: 14%
- Population Healthy Nuclei (%) [5]: 78%
- Population Hoechst High Intensity Objects (%) [5]: 3%
- Population Membrane Permeable-Phenotype (%) [5]: 10%
- Population Mitochondria Different-Phenotype (%) [5]: 9%
- Population Mitotic Cells (%) [5]: 57%
- Population Normal (%) [5]: 96%
- Population Pyknosed Nuclei (%) [5]: 7%
- Population Tubulin-Different-Phenotype (%) [5]: 17%
- Total Cell Count [5]: 3609
- Population Apoptotic (%) [6]: 66%
- Population Fragmented Nuclei (%) [6]: 7%
- Population Healthy Nuclei (%) [6]: 86%
- Population Hoechst High Intensity Objects (%) [6]: 10%
- Population Membrane Permeable-Phenotype (%) [6]: 6%
- Population Mitochondria Different-Phenotype (%) [6]: 15%
- Population Mitotic Cells (%) [6]: 33%
- Population Normal (%) [6]: 89%
- Population Pyknosed Nuclei (%) [6]: 5%
- Population Tubulin-Different-Phenotype (%) [6]: 8%
- Total Cell Count [6]: 3108
- Population Apoptotic (%) [7]: 61%
- Population Fragmented Nuclei (%) [7]: 20%
- Population Healthy Nuclei (%) [7]: 46%
- Population Hoechst High Intensity Objects (%) [7]: 8%
- Population Membrane Permeable-Phenotype (%) [7]: 13%
- Population Mitochondria Different-Phenotype (%) [7]: 20%
- Population Mitotic Cells (%) [7]: 38%
- Population Normal (%) [7]: 91%
- Population Pyknosed Nuclei (%) [7]: 33%
- Population Tubulin-Different-Phenotype (%) [7]: 20%
- Total Cell Count [7]: 194
- Population Apoptotic (%) [8]: 45%
- Population Fragmented Nuclei (%) [8]: 31%
- Population Healthy Nuclei (%) [8]: 52%
- Population Hoechst High Intensity Objects (%) [8]: 5%
- Population Membrane Permeable-Phenotype (%) [8]: 28%
- Population Mitochondria Different-Phenotype (%) [8]: 34%
- Population Mitotic Cells (%) [8]: 54%
- Population Normal (%) [8]: 94%
- Population Pyknosed Nuclei (%) [8]: 16%
- Population Tubulin-Different-Phenotype (%) [8]: 14%
- Total Cell Count [8]: 59
- Population Apoptotic (%) [9]: 27%
- Population Fragmented Nuclei (%) [9]: 9%
- Population Healthy Nuclei (%) [9]: 82%
- Population Hoechst High Intensity Objects (%) [9]: 3%
- Population Membrane Permeable-Phenotype (%) [9]: 2%
- Population Mitochondria Different-Phenotype (%) [9]: 18%
- Population Mitotic Cells (%) [9]: 72%
- Population Normal (%) [9]: 96%
- Population Pyknosed Nuclei (%) [9]: 7%
- Population Tubulin-Different-Phenotype (%) [9]: 19%
- Total Cell Count [9]: 3211
- Population Apoptotic (%) [10]: 100%
- Population Fragmented Nuclei (%) [10]: 7%
- Population Healthy Nuclei (%) [10]: 89%
- Population Hoechst High Intensity Objects (%) [10]: 2%
- Population Membrane Permeable-Phenotype (%) [10]: 8%
- Population Mitochondria Different-Phenotype (%) [10]: 17%
- Population Mitotic Cells (%) [10]: 0%
- Population Normal (%) [10]: 97%
- Population Pyknosed Nuclei (%) [10]: 2%
- Population Tubulin-Different-Phenotype (%) [10]: 22%
- Total Cell Count [10]: 3226
- Population Apoptotic (%) [11]: 72%
- Population Fragmented Nuclei (%) [11]: 29%
- Population Healthy Nuclei (%) [11]: 26%
- Population Hoechst High Intensity Objects (%) [11]: 4%
- Population Membrane Permeable-Phenotype (%) [11]: 20%
- Population Mitochondria Different-Phenotype (%) [11]: 20%
- Population Mitotic Cells (%) [11]: 27%
- Population Normal (%) [11]: 95%
- Population Pyknosed Nuclei (%) [11]: 43%
- Population Tubulin-Different-Phenotype (%) [11]: 25%
- Total Cell Count [11]: 241
- Population Apoptotic (%) [12]: 53%
- Population Fragmented Nuclei (%) [12]: 33%
- Population Healthy Nuclei (%) [12]: 44%
- Population Hoechst High Intensity Objects (%) [12]: 11%
- Population Membrane Permeable-Phenotype (%) [12]: 26%
- Population Mitochondria Different-Phenotype (%) [12]: 38%
- Population Mitotic Cells (%) [12]: 46%
- Population Normal (%) [12]: 88%
- Population Pyknosed Nuclei (%) [12]: 22%
- Population Tubulin-Different-Phenotype (%) [12]: 26%
- Total Cell Count [12]: 71
